In ChEMBL document CHEMBL5338759, “N-Phenyl-1-(phenylsulfonyl)-1H-1,2,4-triazol-3-amine as a New Class of HIV-1 Non-nucleoside Reverse Transcriptase Inhibitor” (J Med Chem, 2023):

Columns and labels:
[1] = Subacute toxicity in BALB/c mouse assessed as effect on pancreas weight at 25 to 250 mg/kg, IG measured daily for 30 days; assay type: organism-based; details: in vivo, po, 720 h, dose 25-250 mg/kg, time 30 day
[2] = Selectivity index, ratio of CC50 for cytotoxicity against human TZM-bl cells assessed as reduction in cell viability by MTS assay to EC50 for antiviral activity against wild type HIV1 IIIB infected in human TZM-bl cells; assay type: toxicity, cell-based; details: read-out: Ratio CC50/EC50
[3] = Subacute toxicity in BALB/c mouse assessed as effect on spleen weight at 25 to 250 mg/kg, IG measured daily for 30 days; assay type: organism-based; details: in vivo, po, 720 h, dose 25-250 mg/kg, time 30 day
[4] = Tmax in BALB/c mouse brain at 250 mg/kg, IG measured at 0.5 to 24 hrs by HPLC-MS analysis; assay type: ADME, organism-based; details: po, time 0.5-24 hrs
Outline: (§1)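 Mice averaging 20 g (24 animals) were fasted 1 h before and 1 h after dosing. They received 250 mg/kg as 0.5 ml suspension in 1% CMC, 0.05% Tween 80 by intragastric intubation. Blood and brain were taken after decapitation at 0.5, 1, 2, 3, 5, 8 and 24 h (3 per time point). Plasma was frozen at -20°C and brain at -120 °C. Quantification was by UPLC-HRMS (ESI+, EIC m/z 476.0691) against plasma-matrix standards. Parameters were derived by noncompartmental analysis; LLOQ 5 ng/ml, with values below it set to 2.5.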

[5] = Neurotoxicity in mouse primary neurons assessed as loss of MAP-2 intensity at 0.0001 to 10 uM incubated for 48 hrs by semi-quantitative analysis; details: neuron
TZM = assay: Cytotoxicity against human TZM-bl cells assessed as reduction in viability incubated for 48 hrs by CellTiter-Blue cell viability assay
[6] = Tmax in BALB/c mouse plasma at 250 mg/kg, IG measured at 0.5 to 24 hrs by HPLC-MS analysis; assay type: ADME, organism-based; details: in vivo, po, time 0.5-24 hrs; outline: as §1
[7] = Subacute toxicity in BALB/c mouse assessed as pathological change in lungs at 25 to 250 mg/kg, IG measured daily for 30 days by H and E staining based histological analysis; assay type: organism-based; details: in vivo, po, 720 h, dose 25-250 mg/kg, time 30 day
Outline: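 Male Balb/C mice (17 per group) received 25 or 250 mg/kg intragastrically in 1% starch gel once daily for 30 days, against starch gel controls. Internal organs were examined macroscopically after the study. Sections were paraffin-embedded and stained with hematoxylin and eosin.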

[8] = Subacute toxicity in BALB/c mouse assessed as reduction in RBC count at 25 to 250 mg/kg, IG measured daily for 30 days; assay type: organism-based, Erythrocyte; details: in vivo, po, 720 h, dose 25-250 mg/kg, time 30 day
[9] = Subacute toxicity in BALB/c mouse assessed as effect on thymus weight at 25 to 250 mg/kg, IG measured daily for 30 days; assay type: organism-based; details: in vivo, po, 720 h, dose 25-250 mg/kg, time 30 day

SMILES: N#C/C=C/c1ccc2c(S(=O)(=O)n3nc(Nc4ccc(C#N)c(Cl)c4)nc3N)cccc2c1
- Activity [1]: Non-Toxic
- selectivity ratio [2]: 10000
- Activity [3]: Non-Toxic
- Tmax [4]: 2 h
- Activity [5]: Non-Toxic
- CC50 (TZM): 4.8 µM
- Tmax [6]: 0.7 h
- Activity [7]: Non-Toxic
- Activity [8]: Non-Toxic
- Activity [9]: Non-Toxic
